Screening data as filed in PubChem BioAssay.
An excerpt weighted towards active compounds, which were near 4.1% of everything screened.
KCNQ1 pot = potentiators or activators of human KCNQ1 potassium channel; CHO-K1 KCNQ1, thallium flux FluxOR fluorescence; active compounds read high; 0.35% of 310,000 active; P51787; B-score at 10 µM;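 active = fluorescence ratio B-score, a plate-corrected score, at least three library SD, with initial intensity B-score within 5 SD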
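Assay system: CHO-K1 cells stably expressing KCNQ1. Medium: assay buffer for compound exposure, DMSO matched across wells. Timing: 37 °C overnight plating, 90-min dark dye load, 20-min compound pretreatment. Signal: kinetic FluxOR fluorescence, 10 s baseline plus 110 s post-stimulus.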
KCNK9 block = inhibitors of human KCNK9 two-pore domain potassium channel; HEK293 KCNK9, FluxOR thallium flux fluorescence; active compounds read low; B-score at 10 µM; 1.2% of 310,000 active; AID 488922; Q9NPC2;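 active = ratio B-score over 3 SD below the library mean, with starting fluorescence within 5 SD of its mean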;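 note: negative B-score means less thallium flux so channel inhibition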
KCNK3 inh = human KCNK3 channel inhibition, primary screen; O14649; CHO-KCNK3 thallium flux, FluxOR fluorescence; active compounds read low; B-score at 10 µM; 0.84% of 340,000 active;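 active = B-score under library mean minus 4 SD, starting fluorescence ratio at most library mean plus 5 SD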;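 note: more negative B-score means stronger inhibition of thallium flux through KCNK3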
Target sequence (O14649 whole entry, looked up): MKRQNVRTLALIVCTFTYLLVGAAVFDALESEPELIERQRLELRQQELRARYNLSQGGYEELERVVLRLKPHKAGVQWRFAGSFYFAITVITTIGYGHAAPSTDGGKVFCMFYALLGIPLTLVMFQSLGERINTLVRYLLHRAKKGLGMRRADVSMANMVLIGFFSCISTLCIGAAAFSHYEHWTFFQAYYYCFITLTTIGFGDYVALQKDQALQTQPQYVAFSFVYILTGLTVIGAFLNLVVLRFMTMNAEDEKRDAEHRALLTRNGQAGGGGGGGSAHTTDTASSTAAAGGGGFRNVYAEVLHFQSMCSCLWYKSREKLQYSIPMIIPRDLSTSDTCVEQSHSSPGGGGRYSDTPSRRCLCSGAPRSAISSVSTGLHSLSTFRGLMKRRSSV
KCNQ1 block = blocks the human KCNQ1 potassium channel | 1.3% of 310,000 active | B-score at 10 µM | CHO-K1 KCNQ1, FluxOR thallium flux fluorescence; active compounds read high;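 active = compounds whose thallium flux B-score, printed positive for inhibition, exceeds three library SD while starting fluorescence stays within three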;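 note: channel opened by potassium depolarization with thallium stimulus after 20 min compound exposure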
Cl transport mod = modulators of human KCC2 chloride dependent transport; Q9H2X9; KCC2 cells, thallium flux FluoZin-2 fluorescence; B-score of Tl+ flux slope (higher = more flux/activation; lower = inhibition) at 10 µM; 2.2% of 190,000 active;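 active = thallium flux slope and its plate-corrected score both differing from the plate sample mean at a set confidence after two filtering rounds, in either direction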;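 note: slope of fluorescence scaled to starting intensity during 10 to 20 s after thallium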
hERG rescue = hERG (human) protection from proarrhythmic block | Q12809 | CHO-hERG, FluxOR thallium flux, dofetilide IC70 present | activation (rescue from dofetilide block), less the hit threshold, % at 10 µM | 0.51% of 310,000 active | AID 1511;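 active = activation above the mean of controls blocked by dofetilide plus 5 SD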;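 note: thallium influx through hERG after potassium depolarization seen as dye fluorescence rise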
KCNK3 confirm = human KCNK3 channel inhibition, confirmation assay | shares compounds with KCNK3 inh | CHO-KCNK3 thallium flux, FluxOR fluorescence; 0% buffer, 100% carvedilol maximal block | ratio percent of control, % at 10 µM | 99% of 2,400 active | AID 651638;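 active = ratio percent of control, averaged over triplicates, above buffer control mean plus 5 SD, cut at about 64% in these data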;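 note: ratio is the fluorescence rise from min to max over baseline after thallium stimulus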
KCNK3 uninduced = activity in cells without induced KCNK3 expression; thallium flux ratio (lower = more inhibition) at 10 µM; shares compounds with KCNK3 inh; non-induced KCNK3 parental cells, FluxOR thallium flux; active compounds read low; AID 651747; 40% of 2,400 active;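 active = thallium flux ratio, averaged over three wells, more than 5 SD below the buffer control mean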;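 note: host cells are CHO cells without KCNK3 induction; ratio is peak minus trough fluorescence over baseline then normalized to buffer controls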
* hit, by the source's call; i = inactive; · = no result given.

SMILES	KCNQ1 pot	KCNK9 block	KCNK3 inh	KCNQ1 block	Cl transport mod	hERG rescue	KCNK3 confirm	KCNK3 uninduced
CC(/C=C1\SC(=S)N(CC(=O)O)C1=O)=C\c1ccccc1	i	i	i	i	-2.1	-5	·	·
Cc1ccc(C2Nc3ccc4ccccc4c3C3=C2C(=O)CC(C)(C)C3)o1 (stereo not drawn)	i	i	-9*	i	-0.16	-9	105*	i
CCOC(=O)COC(=O)c1ccc(Oc2cc(C)nc(SC)n2)cc1	i	i	i	i	-1.3	-4	·	·
CCSc1nc(-c2ccc(OC)cc2)ccc1C#N	i	i	-8.8*	i	0.07	-8	113*	i
CCOC(=O)N1CCC2(CC1)CC(=O)c1c(ccc3oc(C(=O)O)c(C)c13)O2	i	i	-15*	i	0.53	-17	0	i
Cc1nn(C(C)(C)C)c(OC(=O)c2cccs2)c1Sc1ccccc1	i	-8.1*	-12*	i	-0.0033	-8	101*	i
S=c1[nH]nc(COc2ccc(Cl)cc2)n1Cc1ccccc1	i	i	i	i	0.45	-2	·	·
c1ccc(CNc2ncnc3sc4c(c23)CCCC4)nc1	i	i	i	i	-0.83	-15	·	·
CCOc1ccc(/C=N/NC(=O)c2ccc(Cn3cc([N+](=O)[O-])cn3)o2)cc1	i	i	i	i	1.5	-3	·	·
O=C(CSC1=NNC(c2ccccn2)S1)Nc1ccc(C(F)(F)F)cc1 (stereo not drawn)	i	i	i	i	-0.036	-9	·	·
CCc1cc2c(=O)n(Cc3ccco3)c(SCC(=O)N(C)C3CCS(=O)(=O)C3)nc2s1 (stereo not drawn)	i	i	-9.9*	i	0.18	-17	100*	i
CC(C)(C(=O)c1ccccc1)/[N+]([O-])=C/c1ccccc1	i	i	i	i	-0.68	-5	·	·
Cc1cccc(Nc2nc(N)c([N+](=O)[O-])c(N3CC(C)OC(C)C3)n2)c1 (stereo not drawn)	i	i	-9*	i	·	-10	88*	i
CC(NC(=O)c1ccc(CS(C)(=O)=O)cc1)c1ccc(-n2ccnc2)cc1 (stereo not drawn)	i	i	i	i	·	-10	·	·
CCN(C(=O)CSc1nc2ccccc2c(=O)n1-c1cccc(C)c1)C1CCS(=O)(=O)C1 (stereo not drawn)	i	i	-11*	i	-1.3	-15	100*	i
N#Cc1c(N)nc(SCC(=O)C23CC4CC(CC(C4)C2)C3)c(C#N)c1-c1ccc(Cl)cc1	i	i	i	i	0.31	-8	·	·
Cc1nc(N2CCCCC2)c2c(C)c(C(=O)Nc3cccc(C(F)(F)F)c3)sc2n1	i	i	-11*	13*	-0.63	-5	124*	0.12*
O=C(N/N=C\c1ccc(Cl)cc1Cl)c1sccc1-n1cccc1	i	i	-9.4*	i	·	-2	93*	i
Cc1ccc(OC(=O)c2cccc(S(=O)(=O)N(C)C)c2)c(-n2nc3ccccc3n2)c1	i	-7.1*	i	i	-0.49	-6	118*	i
COc1cccc(OCCNCc2ccccc2)c1	i	i	i	i	·	-1	·	·
CC1(C)NC(C(=O)O)Cc2c1[nH]c1ccccc21 (stereo not drawn)	i	i	i	i	0.87	-6	·	·
Oc1ccccc1-c1nc(N2CCN(Cc3ccccc3)CC2)c2ccccc2n1	i	-7.1*	-12*	i	0.71	-4	100*	i
